Reference: ChEMBL document CHEMBL1821698, “Synthesis and biological activities of (R)- and (S)-N-(4-Methoxyphenyl)-N,2,6-trimethyl-6,7-dihydro-5H-cyclopenta[d]pyrimidin-4-aminium chloride as potent cytotoxic antitubulin agents” (J Med Chem, 2011)
Activity calls are given as the source filed them. No cut-off for these calls is given here.

Assays:
MDA-MB-435 [1] = test: Cell cycle arrest in human MDA-MB-435 cells assessed as accumulation of cells at G2/M phase at 3 times IC50 after 18 hrs by flow cytometry; type: functional
MDA-MB-435 [2] = test: Antiproliferative activity against human MDA-MB-435 cells by SRB assay; type: functional, cell-based
Summary of the method: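 SRB assay on drug-sensitive MDA-MB-435 cells; IC50 is the concentration giving 50% inhibition of proliferation, n = 3.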

SK-OV-3 [3] = test: Antiproliferative activity against human SKOV3 cells; type: functional, cell-based
SK-OV-3 [4] = test: Antiproliferative activity against MDR-1-6/6 overexpressing human SKOV3 cells; type: functional, cell-based
[5] = Inhibition of microtubule polymerization in A-10 cells; details: A10
tubulin (Bos taurus) [6] = test: Displacement of [3H]colchicine from bovine brain tubulin at 5 uM
tubulin (Bos taurus) [7] = test: Displacement of [3H]colchicine from bovine brain tubulin using purified tubulin at 1 uM
SK-OV-3 [8] = test: Relative resistance ratio of IC50 for MDR-1-6/6 overexpressing human SKOV3 cells to IC50 for human SKOV3 cells; type: functional
HeLa [9] = test: Antiproliferative activity against human HeLa cells; type: functional, cell-based
HeLa [10] = test: Antiproliferative activity against beta3-tubulin overexpressing human HeLa cells; type: functional, cell-based
HeLa [11] = test: Relative resistance ratio of IC50 for beta3-tubulin overexpressing human HeLa cells to IC50 for human HeLa cells; type: functional
[12] = Inhibition of bovine brain tubulin assembly
[13] = Ratio of EC50 for microtubule depolymerization in A-10 cells to IC50 for human MDA-MB-435 cells
MDA-MB-435 [14] = test: Cell cycle arrest in human MDA-MB-435 cells assessed as accumulation of cells at subG1 phase at 3 times IC50 after 18 hrs by flow cytometry; type: functional, cell-based

Row | SMILES | IC50 (MDA-MB-435 [2]) [nM] | IC50 (SK-OV-3 [3]) [nM] | IC50 (SK-OV-3 [4]) [nM] | EC50 [5] [nM] | IC50 (HeLa [9]) [nM] | IC50 (HeLa [10]) [nM] | IC50 [12] [nM] | Activity (MDA-MB-435 [1]) [%] | inhibition (tubulin (Bos taurus) [6]) [%] | inhibition (tubulin (Bos taurus) [7]) [%] | Ratio IC50 (SK-OV-3 [8]) | Ratio IC50 (HeLa [11]) | Ratio [13] | Activity (MDA-MB-435 [14])
1 | COc1ccc(/C=C\c2cc(OC)c(OC)c(OC)c2)cc1O [COMBRETASTATIN A4] | 3.4 | 6.05 | 22 | 13 | – | – | – | 88.4 | 98 | 85 | – | – | – | –
2 | CC(=O)O[C@H]1C(=O)[C@@]2(C)[C@H]([C@H](OC(=O)c3ccccc3)[C@]3(O)C[C@H](OC(=O)[C@H](O)[C@@H](NC(=O)c4ccccc4)c4ccccc4)C(C)=C1C3(C)C)[C@]1(OC(C)=O)CO[C@@H]1C[C@@H]2O [PACLITAXEL] | – | 2.95 | 4880 | – | – | – | – | – | – | – | – | – | – | –
3 | COc1ccc(N(C)c2nc(C)nc3c2CC(C)C3)cc1.Cl (racemic) | 17 | 34.5 | 60.9 | 56 | 37.3 | 23.9 | 1500 | 65.9 | 87 | 59 | 1.8 | 0.6 | 3 | Active

More lines, in order of falling IC50 (SK-OV-3 [3]), values ahead:

Row | IC50 (MDA-MB-435 [2]) [nM] | IC50 (SK-OV-3 [3]) [nM] | IC50 (SK-OV-3 [4]) [nM] | EC50 [5] [nM] | IC50 (HeLa [9]) [nM] | IC50 (HeLa [10]) [nM] | IC50 [12] [nM] | SMILES | Activity (MDA-MB-435 [1]) [%] | inhibition (tubulin (Bos taurus) [6]) [%] | inhibition (tubulin (Bos taurus) [7]) [%] | Ratio IC50 (SK-OV-3 [8]) | Ratio IC50 (HeLa [11]) | Ratio [13] | Activity (MDA-MB-435 [14])
4 | 51 | 85.9 | 120 | 278 | 92.9 | 67.7 | 2100 | COc1ccc(N(C)c2nc(C)nc3c2C[C@@H](C)C3)cc1.Cl | 91.4 | 77 | 37 | 1.4 | 0.7 | 5 | –
5 | 12 | 16.4 | 62.6 | 23 | 19 | 13.3 | 1300 | COc1ccc(N(C)c2nc(C)nc3c2C[C@H](C)C3)cc1.Cl | 49.2 | 93 | 70 | 3.8 | 0.7 | 2 | Active
